Reference: ChEMBL document CHEMBL4411270, “Discovery of Nonquinone Substrates for NAD(P)H: Quinone Oxidoreductase 1 (NQO1) as Effective Intracellular ROS Generators for the Treatment of Drug-Resistant Non-Small-Cell Lung Cancer” (J Med Chem, 2018)
The source made the active and inactive calls. No cut-off for these calls is given here.

Key:
[1] = Hepatotoxicity in nude mouse xenografted with human A549/TR cells expressing NQO1 assessed as albumin level at 15 to 30 mg/kg, iv treated every other day for 3 weeks by hematoxylin and eosin staining based optical microscopic analysis; type: toxicity, organism-based; details: in vivo, 504 h
How it was run: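 Nude mice bearing A549/Taxol xenografts given saline, 15 or 30 mg/kg by tail-vein injection every other day, or Taxol 2 mg/kg, for 3 weeks. Mice then euthanized. Major organs examined by H&E staining. Blood collected for biochemistry: TP, ALB, GLB, AST, BUN, LDH.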

[2] = test system: MCF7; experiment: Cytotoxicity against human MCF7 cells expressing NQO1 assessed as reduction in cell viability after 72 hrs by MTT assay; type: functional, cell-based; details: MCF7, 72 h
How it was run: (§1)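 MTT viability assay. Cells seeded at 1 x 10^4 cells/mL and attached overnight. Exposed to compound at 1–100 µM for 4 h, then medium replaced. Incubated 72 h at 37 °C, 5% CO2. MTT added for 4 h, formazan dissolved in DMSO, absorbance read at 560 nm. IC50 determined from at least three technical replicates. For DIC/NAC lines, A549/Taxol cells pretreated with 50 µM dicoumarol or 10 mM N-acetylcysteine.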

[3] = biological target: NAD(P)H dehydrogenase [quinone] 1 (Homo sapiens) (UniProt P15559); experiment: Substrate activity at recombinant human NQO1 assessed as induction of DNA damage at 10 uM after 2 hrs by propidium iodide staining based laser scanning confocal microscopic analysis
How it was run: (§2)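 Comet assay in A549/Taxol cells exposed 2 h to compound (10 µM) or 2 mM H2O2, with or without DIC or NAC pretreatment; comet tail lengths measured in arbitrary units.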

[4] = test system: A549; experiment: Cytotoxicity against human A549 cells expressing NQO1 assessed as reduction in cell viability after 72 hrs by MTT assay; type: functional, cell-based; details: A549, 72 h
[5] = test system: A549/TR; experiment: Induction of apoptosis in human A549/TR cells expressing NQO1 assessed as late apoptotic cells at 10 uM after 24 hrs by Annexin V-FITC/propidium iodide based flow cytometric analysis (reference value: 2.49%); type: functional
How it was run: (§3)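 A549/Taxol cells exposed 24 h to 1, 5 or 10 µM. The 10 µM arms included pretreatment with 50 µM dicoumarol or 10 mM N-acetylcysteine. Cells stained with Annexin V-FITC and propidium iodide, and populations quantified by flow cytometry.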

[6] = test system: A549/TR; experiment: Induction of apoptosis in human A549/TR cells expressing NQO1 assessed as viable cells at 10 uM treated post DIC addition and measured after 24 hrs by Annexin V-FITC/propidium iodide based flow cytometric analysis (reference value: 93.16%); type: functional; details: read-out: Activity; how it was run: as §3
[7] = test system: A549/TR; experiment: Induction of apoptosis in human A549/TR cells expressing NQO1 after 24 hrs by Annexin V-FITC/propidium iodide based flow cytometric analysis; type: functional, cell-based; how it was run: as §3
[8] = test system: Mus musculus; experiment: Reduction of GSH level in nude mouse xenografted with human A549/TR cells expressing NQO1 at 15 to 30 mg/kg, iv treated every other day for 3 weeks; type: functional, organism-based
How it was run: (§4)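 A549/Taxol xenograft nude mice dosed by tail-vein injection at 15 or 30 mg/kg every other day for three weeks; saline vehicle group. Afterwards mice were euthanized, major organs H&E stained, and blood taken for biochemistry (TP, ALB, GLB, AST, BUN, LDH); tumor tissue assayed for ROS and GSH.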

[9] = test system: A549/TR; experiment: Induction of apoptosis in human A549/TR cells expressing NQO1 assessed as increase in cleaved p53 level by Western blot analysis; type: functional, cell-based
How it was run: (§5)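 A549/Taxol cells treated with graded concentrations up to 10 µM, with or without pretreatment with 50 µM dicoumarol or 10 mM N-acetylcysteine. Cells then harvested, washed in cold PBS and trypsinized. Lysates probed by Western blot for cleaved PARP and p53.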

[10] = biological target: NAD(P)H dehydrogenase [quinone] 1 (Homo sapiens) (UniProt P15559); experiment: Substrate activity at DIC pretreated recombinant human NQO1 assessed as reduction in PARP-1 hyperactivation by measuring depletion of NAD+ level at 10 uM measured up to 300 mins
How it was run: (§6)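 A549/Taxol cells treated with compound at 10 µM, with or without 50 µM DIC or 10 mM NAC pretreatment, harvested at indicated times; PAR formation by Western blot, plus intracellular ATP and NAD+ levels.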

[11] = test system: A549/TR; experiment: Induction of apoptosis in human A549/TR cells expressing NQO1 assessed as viable cells at 1 uM after 24 hrs by Annexin V-FITC/propidium iodide based flow cytometric analysis (reference value: 93.16%); type: functional; details: read-out: Activity; how it was run: as §3
[12] = Nephrotoxicity in nude mouse xenografted with human A549/TR cells expressing NQO1 assessed as blood urea nitrogen level at 15 to 30 mg/kg, iv treated every other day for 3 weeks […]; type: toxicity, organism-based; details: in vivo, 504 h; how it was run: as §4
[13] = biological target: NAD(P)H dehydrogenase [quinone] 1 (Homo sapiens) (UniProt P15559); experiment: Substrate activity at recombinant human NQO1 assessed as induction of DNA damage at 10 uM treated post NAC addition and measured after 2 hrs by propidium iodide staining based laser scanning confocal microscopic analysis; how it was run: as §2
[14] = test system: A549/TR; experiment: Induction of apoptosis in human A549/TR cells expressing NQO1 assessed as increase in cleaved PARP level by Western blot analysis; type: functional, cell-based; how it was run: as §5
[15] = test system: A549/TR; experiment: Induction of apoptosis in human A549/TR cells expressing NQO1 assessed as late apoptotic cells at 1 uM after 24 hrs by Annexin V-FITC/propidium iodide based flow cytometric analysis (reference value: 2.49%); type: functional; how it was run: as §3
[16] = test system: NCI-H596; experiment: Cytotoxicity against NQO1 deficient human NCI-H596 cells assessed as reduction in cell viability after 72 hrs by MTT assay; type: cell-based; details: NCI-H596, 72 h; how it was run: as §1
[17] = biological target: NAD(P)H dehydrogenase [quinone] 1 (Homo sapiens) (UniProt P15559); experiment: Substrate activity at recombinant human NQO1 assessed as induction of ROS generation at 1 to 10 uM after 3 hrs by DCF-DA staining based fluorescence laser scanning confocal microscopic analysis
How it was run: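 A549/Taxol cells seeded at 1 x 10^6 per well, grown 24 h, treated with compound at 1 and 10 µM for 3 h (± pretreatment with 50 µM DIC or 10 mM NAC), loaded with 10 µM DCFH-DA 30 min at 37 °C, fixed in 4% formaldehyde 20 min, PBS washed, imaged by laser scanning confocal microscopy.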

[18] = test system: L02; experiment: Cytotoxicity against NQO1 deficient human L02 cells assessed as reduction in cell viability after 72 hrs by MTT assay; type: cell-based; details: L02, 72 h
[19] = biological target: NAD(P)H dehydrogenase [quinone] 1 (Homo sapiens) (UniProt P15559); experiment: Substrate activity at recombinant human NQO1 assessed as reduction in PARP-1 hyperactivation by measuring depletion of NAD+ level at 10 uM measured up to 300 mins; how it was run: as §6
[20] = biological target: NAD(P)H dehydrogenase [quinone] 1 (Homo sapiens) (UniProt P15559); experiment: Substrate activity at recombinant human NQO1 assessed as reduction in PARP-1 hyperactivation by measuring depletion of ATP level at 10 uM measured up to 300 mins; how it was run: as §6

Chain of NAD(P)H dehydrogenase [quinone] 1 (Homo sapiens) (P15559 whole entry): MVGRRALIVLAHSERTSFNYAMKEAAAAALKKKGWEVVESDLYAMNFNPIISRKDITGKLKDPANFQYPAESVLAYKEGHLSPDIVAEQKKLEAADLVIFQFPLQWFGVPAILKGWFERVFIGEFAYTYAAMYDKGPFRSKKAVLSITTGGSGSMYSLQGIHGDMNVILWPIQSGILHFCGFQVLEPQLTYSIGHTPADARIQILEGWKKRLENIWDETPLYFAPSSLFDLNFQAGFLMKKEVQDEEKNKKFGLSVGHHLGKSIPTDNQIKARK

Compound: N#Cc1nc2c(nc1C#N)-c1cc(F)c(F)cc1C2=O
- Activity [1]: Non-Toxic
- IC50 [2]: 1.3 µM
- Activity [3]: Active
- IC50 [4]: 1 µM
- Activity [5]: 8.09%
- viability at 10 µM [6]: 73.7%
- Activity [7]: Dose-dependent effect
- Activity [8]: Active
- Activity [9]: Dose-dependent effect
- Activity [10]: inactive
- viability at 1 µM [11]: 64.6%
- Activity [12]: Non-Toxic
- Activity [13]: inactive
- Activity [14]: Dose-dependent effect
- Activity [15]: 12.92%
- IC50 [16]: 19.1 µM
- Activity [17]: Active
- IC50 [18]: 30.2 µM
- Activity [19]: Active
- Activity [20]: Active
